From PMC4019989 (Clinical cancer research : an official journal of the …, 2009)

Legend:
[1] = tested on: patients with relapsed or refractory hematologic malignancies; assay: Phase 1 dose escalation: adverse events, DLT, MTD; assay type: in vivo
[2] = Plasma pharmacokinetics; assay type: in vivo, human; settings: for AUCinf, Mean: included C0; for AUClast, Mean: includes C0; for half-life / C0 / Cmax / Tmax / clearance: human, plasma, iv
In short: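 Drug went in as an i.v. push over 1–2 min. Cycle 1 blood was drawn predose and at 5, 15, 30 min and 1, 2, 4 h postdose, plus predose and 30 min postdose on cycle 1 day 5 and day 1 of cycles 2 and 3. Plasma was assayed by validated LC/MS (lower limit of detection 0.10 μg/mL). Parameters came from pharmacokinetic analysis and modelling.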

[3] = tested on: relapsed or refractory hematologic malignancies; assay: Antitumor activity; assay type: in vivo, human
In short: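 Relapsed/refractory MM, NHL, Hodgkin's or Waldenström's patients got the test compound as an i.v. push over 1–2 min on days 1–5, then 9 d rest (14-d cycles). Doses were 1.2–20 mg/m2, escalated in cohorts of three, continued until unacceptable toxicity or progression. Response used EBMT criteria (MM) and International Working Group criteria (NHL, Hodgkin's). For Waldenström's: complete = total resolution, partial = >50% resolution with no new disease.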

[4] = 11 mg/m^2 i.v. push, n = 2, plasma
[5] = 15 mg/m^2 i.v. push, n = 5, plasma
[6] = 20 mg/m^2 i.v. push, n = 4, plasma

CC(C)C[C@H](NC(=O)[C@H](CCc1ccccc1)NC(=O)CN1CCOCC1)C(=O)N[C@@H](Cc1ccccc1)C(=O)N[C@@H](CC(C)C)C(=O)[C@@]1(C)CO1 [carfilzomib]
Adverse event Headache, Grade 4 ([1]; human, in vivo): 0 (0) n (%)
Adverse event Hypoesthesia, All Grades ([1]; human, in vivo): 8 (28) n (%)
Adverse event Hypoesthesia, Grade 1 ([1]; human, in vivo): 5 (17) n (%)
Adverse event Hypoesthesia, Grade 2 ([1]; human, in vivo): 3 (10) n (%)
Adverse event Hypoesthesia, Grade 3 ([1]; human, in vivo): 0 (0) n (%)
Adverse event Hypoesthesia, Grade 4 ([1]; human, in vivo): 0 (0) n (%)
Adverse event Nausea, All Grades ([1]; human, in vivo): 14 (48) n (%)
Adverse event Nausea, Grade 1 ([1]; human, in vivo): 11 (38) n (%)
Adverse event Nausea, Grade 2 ([1]; human, in vivo): 3 (10) n (%)
Adverse event Nausea, Grade 3 ([1]; human, in vivo): 0 (0) n (%)
Adverse event Nausea, Grade 4 ([1]; human, in vivo): 0 (0) n (%)
Adverse event Paresthesia, All Grades ([1]; human, in vivo): 6 (21) n (%)
Adverse event Paresthesia, Grade 1 ([1]; human, in vivo): 4 (14) n (%)
Adverse event Paresthesia, Grade 2 ([1]; human, in vivo): 2 (7) n (%)
Adverse event Paresthesia, Grade 3 ([1]; human, in vivo): 0 (0) n (%)
Adverse event Paresthesia, Grade 4 ([1]; human, in vivo): 0 (0) n (%)
Adverse event Peripheral edema, All Grades ([1]; human, in vivo): 7 (24) n (%)
Adverse event Peripheral edema, Grade 1 ([1]; human, in vivo): 7 (24) n (%)
Adverse event Peripheral edema, Grade 2 ([1]; human, in vivo): 0 (0) n (%)
Adverse event Peripheral edema, Grade 3 ([1]; human, in vivo): 0 (0) n (%)
Adverse event Peripheral edema, Grade 4 ([1]; human, in vivo): 0 (0) n (%)
Adverse event Pyrexia, All Grades ([1]; human, in vivo): 8 (28) n (%)
Grade 3 and 4 adverse events: ALT increased, Grade 3 ([1]; human, in vivo): 1 (3) n (%)
Grade 3 and 4 adverse events: ALT increased, Grade 4 ([1]; human, in vivo): 0 (0) n (%)
Grade 3 and 4 adverse events: Acute bronchitis, Grade 3 ([1]; human, in vivo): 1 (3) n (%)
Grade 3 and 4 adverse events: Acute bronchitis, Grade 4 ([1]; human, in vivo): 0 (0) n (%)
Grade 3 and 4 adverse events: Acute bronchitis, Grades 3-4 ([1]; human, in vivo): 1 (3) n (%)
Grade 3 and 4 adverse events: Alkaline phosphatase increased, Grade 3 ([1]; human, in vivo): 1 (3) n (%)
Grade 3 and 4 adverse events: Alkaline phosphatase increased, Grade 4 ([1]; human, in vivo): 0 (0) n (%)
Grade 3 and 4 adverse events: Alkaline phosphatase increased, Grades 3-4 ([1]; human, in vivo): 1 (3) n (%)
Grade 3 and 4 adverse events: Anemia, Grade 3 ([1]; human, in vivo): 1 (3) n (%)
Grade 3 and 4 adverse events: Anemia, Grade 4 ([1]; human, in vivo): 0 (0) n (%)
Grade 3 and 4 adverse events: Dyspnea, Grade 3 ([1]; human, in vivo): 1 (3) n (%)
Grade 3 and 4 adverse events: Dyspnea, Grade 4 ([1]; human, in vivo): 1 (3) n (%)
Grade 3 and 4 adverse events: Fatigue, Grade 3 ([1]; human, in vivo): 1 (3) n (%)
Grade 3 and 4 adverse events: Fatigue, Grade 4 ([1]; human, in vivo): 0 (0) n (%)
Grade 3 and 4 adverse events: Fatigue, Grades 3-4 ([1]; human, in vivo): 1 (3) n (%)
Grade 3 and 4 adverse events: Febrile neutropenia, Grade 3 ([1]; human, in vivo): 1 (3) n (%)
Grade 3 and 4 adverse events: Febrile neutropenia, Grade 4 ([1]; human, in vivo): 0 (0) n (%)
Grade 3 and 4 adverse events: Febrile neutropenia, Grades 3-4 ([1]; human, in vivo): 1 (3) n (%)
Grade 3 and 4 adverse events: Gastrointestinal hemorrhage, Grade 3 ([1]; human, in vivo): 1 (3) n (%)
Grade 3 and 4 adverse events: Gastrointestinal hemorrhage, Grade 4 ([1]; human, in vivo): 0 (0) n (%)
Grade 3 and 4 adverse events: Gastrointestinal hemorrhage, Grades 3-4 ([1]; human, in vivo): 1 (3) n (%)
Grade 3 and 4 adverse events: Hemoglobin decreased, Grade 3 ([1]; human, in vivo): 1 (3) n (%)
Grade 3 and 4 adverse events: Hemoglobin decreased, Grade 4 ([1]; human, in vivo): 0 (0) n (%)
Grade 3 and 4 adverse events: Hemoglobin decreased, Grades 3-4 ([1]; human, in vivo): 1 (3) n (%)
maximum tolerated dose (MTD) ([1]; i.v. push on 5 consecutive days within 14-day cycles): 15 mg/m^2
DLTs in the initial seven dose cohorts ([1]; in vivo): No DLTs were observed
AUCinf, Mean [2, 4]: 4,463 g·mL/h
AUClast, Mean [2, 4]: 4,457 ng·mL/h
AUCinf, Mean [2, 5]: 9,760 g·mL/h
AUClast, Mean [2, 5]: 9,728 ng·mL/h
AUCinf, Mean [2, 6]: 23,660 g·mL/h
AUClast, Mean [2, 6]: 23,123 ng·mL/h
half-life [2]: < 30 min
C0 ([2]; 11 mg/m2): 762 ng/mL
Cmax ([2]; 11 mg/m2): 90.2 ng/mL
Tmax ([2]; 11 mg/m2): 9 min
clearance ([2]; 11 mg/m2): 5060 mL/min
half-life ([2]; 11 mg/m2): 25.3 min
C0 ([2]; 15 mg/m2): 2120 ng/mL
Cmax ([2]; 15 mg/m2): 326 ng/mL
Tmax ([2]; 15 mg/m2): 5.8 min
clearance ([2]; 15 mg/m2): 7050 mL/min
half-life ([2]; 15 mg/m2): 28.9 min
C0 ([2]; 20 mg/m2): 5450 ng/mL
Cmax ([2]; 20 mg/m2): 683 ng/mL
Tmax ([2]; 20 mg/m2): 6 min
clearance ([2]; 20 mg/m2): 4130 mL/min
half-life ([2]; 20 mg/m2): 17.1 min
clearance (in words) ([2]; patients, i.v. push): higher than liver blood flow
Subjects achieving objective tumor responses ([3]; 28 of 29 patients evaluable, all responders treated at 11 mg/m^2 and higher): Four
Subjects with stable disease ([3]; across all dose cohorts and diagnoses): nine
Patients with progressive disease while on study ([3]; all cohorts): 15 patients
Average duration on therapy of subjects with stable disease ([3]; eight cycles): 116 days
IgA level by the end of the fifth cycle ([3]; person with IgA MM, 11 mg/m^2): 235 mg/dL
IgA level within two cycles (10 doses) ([3]; person with IgA MM, 11 mg/m^2, from 709 mg/dL): 297 mg/dL
reduction in serum M-protein ([3]; person with Waldenström's macroglobulinemia, after two cycles of 15 mg/m^2): 25%
Objective responses in subjects with plasma cell dyscrasias ([3]; treated at or above 11 mg/m^2, two MM, one Waldenström's macroglobulinemia): Three of six
